High-throughput results deposited in PubChem BioAssay by Johns Hopkins Ion Channel Center.
Kir21 block: blocks the mouse Kir2.1 inward-rectifier potassium channel; B-score at 10 µM; P35561; HEK293-Kir2.1, FluxOR thallium flux fluorescence; active compounds read low; hit rate 0.85% among 310,000; AID 1672;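 active means fluorescence ratio B-score at or below minus 3 SD of library scores, with starting-brightness B-score within 2 SD, cut at about -4.2 in these data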;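 further: channel flux triggered by added potassium and thallium sulfate stimulus; B-score of peak minus minimum fluorescence over baseline after thallium stimulus; more negative B-score means stronger Kir2.1 block with less thallium influx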
hERG protect: hERG (human) protection from proarrhythmic block | CHO-hERG, FluxOR thallium flux, dofetilide IC70 present | hit rate 0.51% among 310,000 | activation (rescue from dofetilide block), less the hit threshold, % at 10 µM;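 active means activation above the mean of controls blocked by dofetilide plus 5 SD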;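 further: thallium influx through hERG after potassium depolarization seen as dye fluorescence rise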
Target sequence (Q12809 whole entry, looked up): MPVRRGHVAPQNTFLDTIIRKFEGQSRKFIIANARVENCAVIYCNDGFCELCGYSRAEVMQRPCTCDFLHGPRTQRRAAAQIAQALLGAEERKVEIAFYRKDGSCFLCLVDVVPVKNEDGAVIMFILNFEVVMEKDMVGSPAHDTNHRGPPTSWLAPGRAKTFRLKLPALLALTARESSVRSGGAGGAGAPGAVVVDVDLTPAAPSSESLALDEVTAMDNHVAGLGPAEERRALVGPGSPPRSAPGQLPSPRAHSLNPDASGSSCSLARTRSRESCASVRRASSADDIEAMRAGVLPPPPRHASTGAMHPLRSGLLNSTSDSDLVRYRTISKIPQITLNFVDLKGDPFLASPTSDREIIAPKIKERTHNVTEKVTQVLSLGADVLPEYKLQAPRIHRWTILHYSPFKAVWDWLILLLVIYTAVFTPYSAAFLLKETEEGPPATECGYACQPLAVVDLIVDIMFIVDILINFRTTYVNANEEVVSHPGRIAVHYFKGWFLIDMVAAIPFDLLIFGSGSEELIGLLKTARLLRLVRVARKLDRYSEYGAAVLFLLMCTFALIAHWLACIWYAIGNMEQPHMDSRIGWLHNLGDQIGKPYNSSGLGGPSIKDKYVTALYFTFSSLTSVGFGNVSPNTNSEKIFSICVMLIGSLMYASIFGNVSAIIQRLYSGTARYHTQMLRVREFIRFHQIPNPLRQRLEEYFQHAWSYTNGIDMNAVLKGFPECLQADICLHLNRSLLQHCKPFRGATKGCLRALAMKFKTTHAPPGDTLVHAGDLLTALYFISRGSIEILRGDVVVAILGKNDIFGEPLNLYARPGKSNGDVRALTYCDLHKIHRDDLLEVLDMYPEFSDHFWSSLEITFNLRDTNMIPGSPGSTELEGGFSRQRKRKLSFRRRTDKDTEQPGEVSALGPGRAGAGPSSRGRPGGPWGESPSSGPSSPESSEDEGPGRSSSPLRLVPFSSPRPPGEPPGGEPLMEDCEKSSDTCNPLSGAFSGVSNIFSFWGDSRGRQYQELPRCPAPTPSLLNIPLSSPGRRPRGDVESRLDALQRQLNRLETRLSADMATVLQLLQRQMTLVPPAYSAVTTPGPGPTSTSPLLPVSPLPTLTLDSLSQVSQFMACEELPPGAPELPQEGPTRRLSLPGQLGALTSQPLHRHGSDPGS
KCNQ1 block: blocks the human KCNQ1 potassium channel; B-score at 10 µM; hit rate 1.3% among 310,000; CHO-K1 KCNQ1, FluxOR thallium flux fluorescence; active compounds read high; AID 2642; P51787;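 active means compounds whose thallium flux B-score, printed positive for inhibition, exceeds three library SD while starting fluorescence stays within three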;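 further: channel opened by potassium depolarization with thallium stimulus after 20 min compound exposure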
KCNK3 inh: human KCNK3 channel inhibition, primary screen; O14649; CHO-KCNK3 thallium flux, FluxOR fluorescence; active compounds read low; B-score at 10 µM; hit rate 0.84% among 340,000;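 active means B-score under library mean minus 4 SD, starting fluorescence ratio at most library mean plus 5 SD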;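 further: more negative B-score means stronger inhibition of thallium flux through KCNK3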
KCNK9 inh: inhibitors of human KCNK9 two-pore domain potassium channel; Q9NPC2; HEK293 KCNK9, FluxOR thallium flux fluorescence; active compounds read low; B-score at 10 µM; hit rate 1.2% among 310,000; AID 488922;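 active means ratio B-score over 3 SD below the library mean, with starting fluorescence within 5 SD of its mean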;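 further: negative B-score means less thallium flux so channel inhibition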
KCNQ1 act: potentiators or activators of human KCNQ1 potassium channel. P51787. CHO-K1 KCNQ1, thallium flux FluxOR fluorescence; active compounds read high. B-score at 10 µM. hit rate 0.35% among 310,000;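 active means fluorescence ratio B-score, a plate-corrected score, at least three library SD, with initial intensity B-score within 5 SD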
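Medium – assay buffer, equal DMSO in all wells · Material – CHO-K1 cell line with stable KCNQ1 potassium channel expression · Signal – kinetic FluxOR thallium fluorescence, 10-s 1-Hz baseline, 110-s post-stimulus read · Compound – single concentration per compound, DMSO matched to controls · Schedule – 37 °C overnight plating, 90-min dark dye load, 20-min compound pretreatment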
KCNQ1 block val: confirmation of human KCNQ1 potassium channel inhibitors | shares compounds with KCNQ1 block | KCNQ1 cell line, FluxOR thallium flux fluorescence | inhibition, % at 10 µM | hit rate 93% among 1,600;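 active means primary screen active, with duplicate mean exceeding buffer control mean plus 3 SD of buffer wells, cut at about 28% in these data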
CHO Tl flux: KCNQ1 inhibitor counter-screen hit in parental CHO cells; shares compounds with KCNQ1 block; parental CHO-K1, FluxOR thallium flux fluorescence ratio; active compounds read low; zero means no signal rise above baseline; hit rate 21% among 1,600; fluorescence ratio (Tl flux) at 10 µM;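 active means mean of duplicate thallium-flux fluorescence ratios in parental host cells more than 5 SD below the buffer control mean, cut at about 0.38 in these data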;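 further: ratio is peak minus minimum fluorescence divided by baseline fluorescence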
KCNQ2 inh: KCNQ1 inhibitor that also blocks rat KCNQ2 channel; shares compounds with KCNQ1 block; KCNQ2 cells, FluxOR thallium flux fluorescence; inhibition, % at 10 µM; hit rate 71% among 1,600; AID 651746;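 active means mean percent inhibition of the KCNQ2 thallium signal more than 5 SD above the buffer-only control wells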;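 further: KCNQ2 expressed in CHO cells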
KCNQ1-KCNE1 inh: KCNQ1 inhibitor that also blocks human KCNQ1/KCNE1 channel; shares compounds with KCNQ1 block; KCNQ1/KCNE1 cells, FluxOR thallium flux fluorescence; inhibition, % at 10 µM; hit rate 77% among 1,600;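 active means mean percent inhibition of duplicate wells above the buffer-only control mean plus 3 SD of those controls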
KCNK9 inh conf: human KCNK9 inhibitor confirmation; shares compounds with KCNK9 inh; HEK293 KCNK9 cells, FluxOR thallium flux fluorescence; inhibition, % at 10 µM; hit rate 43% among 4,900;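 active means thallium signal inhibited by more than 5 SD of the compound-free buffer control wells, on both duplicate plates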
Kir21 sel: selectivity of KCNK9 modulators against mouse Kir2.1; shares compounds with KCNK9 inh; Kir2.1 cells, FluxOR thallium flux fluorescence; inhibition, % at 10 µM; hit rate 4% among 4,900; AID 492993;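 active means thallium signal drop more than 5 SD beyond the mean of the no-compound control wells, seen in both duplicate plates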;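 further: signal is fluorescence rise after thallium addition divided by baseline fluorescence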
HEK293 Tl ctr: second counter-screen for KCNK9 modulators: effect in non-induced cells. inhibition, % at 10 µM. non-induced KCNK9-HEK293, FluxOR thallium flux. hit rate 40% among 4,900. shares compounds with KCNK9 inh;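 active means thallium signal drop beyond 5 SD of the untreated control mean, on both duplicate plates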
KCNK3 confirm: confirmation of human KCNK3 two-pore domain potassium channel inhibitors; shares compounds with KCNK3 inh; CHO-KCNK3 thallium flux, FluxOR fluorescence; 0% buffer, 100% carvedilol maximal block; ratio percent of control, % at 10 µM; hit rate 99% among 2,400;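 active means ratio percent of control, averaged over triplicates, above buffer control mean plus 5 SD, cut at about 64% in these data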;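 further: ratio is the fluorescence rise from min to max over baseline after thallium stimulus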
KCNK3 noninduced: activity in cells without induced KCNK3 expression; shares compounds with KCNK3 inh; non-induced KCNK3 parental cells, FluxOR thallium flux; active compounds read low; thallium flux ratio (lower = more inhibition) at 10 µM; hit rate 40% among 2,400; AID 651747;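 active means thallium flux ratio, averaged over three wells, more than 5 SD below the buffer control mean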;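 further: host cells are CHO cells without KCNK3 induction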
Numbers stand for hits. Hits are enriched below; roughly 3.7% of the tested compounds scored in any of these assays.

Screening CCCn1cc(CN2CCCC(C(=O)c3cccc(OC(C)C)c3)C2)c(C)n1 (configuration not stated) returned Kir21 block inactive, hERG protect inactive, KCNQ1 block inactive, KCNK3 inh inactive, KCNK9 inh inactive, KCNQ1 act inactive, KCNK9 inh conf inactive, Kir21 sel inactive and HEK293 Tl ctr inactive.
`CCOc1ccc(OCC)c(NC(=O)Nc2ccc3c(c2)N(C)C(=O)CS3)c1` gave Kir21 block inactive, hERG protect inactive, KCNQ1 block 14, KCNK3 inh -16, KCNK9 inh inactive, KCNQ1 act inactive, KCNQ1 block val 82, CHO Tl flux inactive, KCNQ2 inh 90%, KCNQ1-KCNE1 inh 152%, KCNK3 confirm 119 and KCNK3 noninduced inactive.
For CCSc1cnn(-c2ccccc2)c(=O)c1SCC the results were Kir21 block inactive, hERG protect inactive, KCNQ1 block inactive, KCNK3 inh inactive, KCNK9 inh inactive and KCNQ1 act inactive.
O=C(N/N=C/c1cc(Br)c(O)c(Br)c1)c1cc2c(ccc3ccccc32)o1 was read as Kir21 block inactive, hERG protect inactive, KCNQ1 block 15, KCNK3 inh -11, KCNK9 inh inactive, KCNQ1 act inactive, KCNQ1 block val 160, CHO Tl flux 0.32, KCNQ2 inh 130%, KCNQ1-KCNE1 inh active, KCNK3 confirm 136 and KCNK3 noninduced 0.093.
Screening COc1cccc(NC(=O)Nc2ccc(C(C)(C)C)cc2)c1 returned Kir21 block inactive, hERG protect inactive, KCNQ1 block 13, KCNK3 inh -13, KCNK9 inh inactive, KCNQ1 act inactive, KCNQ1 block val 152, CHO Tl flux 0.35, KCNQ2 inh 109%, KCNQ1-KCNE1 inh active, KCNK3 confirm 134 and KCNK3 noninduced 0.13.
Screening CC1C(=NO)C(C)C(c2ccccc2)NC1c1ccccc1 (configuration not stated) returned Kir21 block inactive, hERG protect inactive, KCNQ1 block inactive, KCNK3 inh inactive, KCNK9 inh inactive and KCNQ1 act inactive.
For C=CCSc1nnc(C)c(/C=C/Nc2ccc(Cl)cc2)n1 the results were Kir21 block inactive, hERG protect inactive, KCNQ1 block 8, KCNK3 inh inactive, KCNK9 inh -10.6, KCNQ1 act inactive, KCNQ1 block val 73.0, CHO Tl flux 0.335, KCNQ2 inh 105.7%, KCNQ1-KCNE1 inh 97.5%, KCNK9 inh conf 30.5%, Kir21 sel inactive and HEK293 Tl ctr 55.5%.
